Test results taken from ChEMBL document CHEMBL3792365, “Dioxol and dihydrodioxin analogs of 2- and 3-phenylacetonitriles as potent anti-cancer agents with nanomolar activity against a variety of human cancer cells” (2016).
Activity calls are given as the source filed them. No cut-off for these calls is given here.

What was measured:
[1] = Growth inhibition of human OVCAR3 cells after 48 hrs by sulforhodamine B assay; type: functional; conditions: OVCAR-3, 48 h
How it was run: (§1)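 Five-dose concentration series run across a panel of 60 human tumour cell lines. GI50 is taken as the drug concentration giving a 50% reduction in net protein increase relative to untreated control cells.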

[2] = Growth inhibition of human SNB75 cells after 48 hrs by sulforhodamine B assay; type: functional; conditions: SNB-75, 48 h; how it was run: as §1
[3] = Growth inhibition of human SF295 cells after 48 hrs by sulforhodamine B assay; type: functional; conditions: SF-295, 48 h; how it was run: as §1
[4] = Growth inhibition of human DU145 cells after 48 hrs by sulforhodamine B assay; type: functional; conditions: DU-145, 48 h
How it was run: (§2)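 Five-dose testing against a 60-line human tumor cell panel. GI50 is the drug concentration giving a 50% reduction in net protein increase relative to untreated control cells.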

[5] = Growth inhibition of human OVCAR4 cells after 48 hrs by sulforhodamine B assay; type: functional; conditions: OVCAR-4, 48 h; how it was run: as §1
[6] = Growth inhibition of human NCI-ADR-RES cells after 48 hrs by sulforhodamine B assay; type: functional; how it was run: as §1
[7] = Growth inhibition of human IGROV1 cells after 48 hrs by sulforhodamine B assay; type: functional; conditions: IGROV-1, 48 h; how it was run: as §2
A498 = assay: Growth inhibition of human A498 cells after 48 hrs by sulforhodamine B assay; type: functional; conditions: A498, 48 h; how it was run: as §2
[8] = Growth inhibition of human LOXIMVI cells after 48 hrs by sulforhodamine B assay; type: functional; conditions: LOX IMVI; how it was run: as §2
K562 = assay: Growth inhibition of human K562 cells after 48 hrs by sulforhodamine B assay; type: functional; conditions: K562, 48 h; how it was run: as §2
786-0 = assay: Growth inhibition of human 786-0 cells after 48 hrs by sulforhodamine B assay; type: functional; conditions: 786-0, 48 h; how it was run: as §2
SK-MEL-28 = assay: Growth inhibition of human SK-MEL-28 cells after 48 hrs by sulforhodamine B assay; type: functional; conditions: SK-MEL-28, 48 h; how it was run: as §1
KM12 = assay: Growth inhibition of human KM12 cells after 48 hrs by sulforhodamine B assay; type: functional; conditions: KM12, 48 h; how it was run: as §2
NCI-H522 = assay: Growth inhibition of human NCI-H522 cells after 48 hrs by sulforhodamine B assay; type: functional; conditions: NCI-H522, 48 h; how it was run: as §1
[9] = Growth inhibition of human SF268 cells after 48 hrs by sulforhodamine B assay; type: functional; conditions: SF-268, 48 h; how it was run: as §1
SK-MEL-2 = assay: Growth inhibition of human SK-MEL-2 cells after 48 hrs by sulforhodamine B assay; type: functional; conditions: SK-MEL-2, 48 h; how it was run: as §1
[10] = Growth inhibition of human UO31 cells after 48 hrs by sulforhodamine B assay; type: functional; conditions: UO-31, 48 h
How it was run: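 Five-dose testing across the 60-line human tumour cell panel. GI50 is the drug concentration that gives a 50% reduction in net protein increase relative to control cells.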

[11] = Growth inhibition of human HL-60(TB) cells after 48 hrs by sulforhodamine B assay; type: functional; conditions: HL-60, 48 h
How it was run: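 Five-dose study across the 60-cell human tumour panel. GI50 is the drug concentration giving a 50% reduction in net protein increase relative to control cells.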

MCF7 = assay: Growth inhibition of human MCF7 cells after 48 hrs by sulforhodamine B assay; type: functional; conditions: MCF7, 48 h; how it was run: as §2
[12] = Growth inhibition of human SF539 cells after 48 hrs by sulforhodamine B assay; type: functional; conditions: SF-539, 48 h; how it was run: as §1
HT-29 = assay: Growth inhibition of human HT-29 cells after 48 hrs by sulforhodamine B assay; type: functional; conditions: HT-29, 48 h; how it was run: as §2
[13] = Growth inhibition of human Caki1 cells after 48 hrs by sulforhodamine B assay; type: functional; conditions: CAKI-1, 48 h; how it was run: as §2
Tubulin (Homo sapiens) [14] = target: T1, Tubulin (Homo sapiens) (UniProt P68371+Q9H4B7+P0DPH7+P68366+Q13509+Q71U36+P04350+Q3ZCM7+P07437+P68363+Q9BQE3+Q6PEY2+Q13885+Q9BVA1+Q9BUF5); assay: Induction of tubulin depolymerization (unknown origin) in slow phase assessed as depolymerization rate at 10 to 100 uM; type: protein-complex assay
Tubulin (Homo sapiens) [15] = target: T1, Tubulin (Homo sapiens); assay: Inhibition of tubulin polymerization (unknown origin) in rapid phase assessed as polymerization rate at 10 to 100 uM; type: protein-complex assay
Tubulin (Homo sapiens) [16] = target: T1, Tubulin (Homo sapiens); assay: Inhibition of tubulin polymerization (unknown origin) in rapid phase assessed as polymerization rate at 10 uM (reference value: 8.6 +/- 0.4 x 10^-4AU/sec); type: protein-complex assay
Tubulin (Homo sapiens) [17] = target: T1, Tubulin (Homo sapiens); assay: Inhibition of tubulin polymerization (unknown origin) in rapid phase assessed as polymerization rate at 100 uM (reference value: 8.6 +/- 0.4 x 10^-4AU/sec); type: protein-complex assay
Tubulin (Homo sapiens) [18] = target: T1, Tubulin (Homo sapiens); assay: Induction of tubulin depolymerization (unknown origin) in slow phase assessed as depolymerization rate at 100 uM (reference value: 1.3 +/- 0.1 10^-5AU/sec); type: protein-complex assay
Tubulin (Homo sapiens) [19] = target: T1, Tubulin (Homo sapiens); assay: Induction of tubulin depolymerization (unknown origin) in slow phase assessed as depolymerization rate at 10 uM (reference value: 1.3 +/- 0.1 10^-5AU/sec); type: protein-complex assay
Tubulin (Homo sapiens) [20] = target: T1, Tubulin (Homo sapiens); assay: Induction of tubulin depolymerization (unknown origin) in slow phase; type: protein-complex assay
Tubulin (Homo sapiens) [21] = target: T1, Tubulin (Homo sapiens); assay: Inhibition of tubulin polymerization (unknown origin) in rapid phase; type: protein-complex assay

SMILES	GI50 [1] [nM]	GI50 [2] [nM]	GI50 [3] [nM]	GI50 [4] [nM]	GI50 [5] [nM]	GI50 [6] [nM]	GI50 [7] [nM]	GI50 (A498) [nM]	GI50 [8] [nM]	GI50 (786-0) [nM]	GI50 (SK-MEL-28) [nM]	GI50 (KM12) [nM]	GI50 (NCI-H522) [nM]	GI50 [9] [nM]	GI50 (SK-MEL-2) [nM]	GI50 [10] [nM]	GI50 [11] [nM]	GI50 (MCF7) [nM]	GI50 [12] [nM]	GI50 [13] [nM]	further results
COc1ccc(/C=C(\C#N)c2ccc3c(c2)OCO3)c2ccccc12	3040	1140	1910	3490	3790	1650	4070	410	3960	4380	4520	2390	2370	9340	2900	6240	1570	610	1580	2060	GI50 (K562): 530 nM; GI50 (HT-29): 1600 nM
N#C/C(=C\c1cccc2ccccc12)c1ccc2c(c1)OCO2	4180	2450	2960	6940	8250	2520	5950	1170	4220	5620	5840	3770	2890	8990	3180	6480	3500	1990	2710	4180	GI50 (K562): 790 nM; GI50 (HT-29): 3020 nM
COc1ccc(/C=C(\C#N)c2ccc3c(c2)OCO3)c(OC)c1	3100		1750	3620	1650	2410	8800	1330	5330	4930	4470	2250	2580	9360	720	6660	1490	850	1610		GI50 (K562): 390 nM; GI50 (HT-29): 710 nM
COc1ccc(/C(C#N)=C/c2ccc3c(c2)OCCO3)cc1	37100	21900	10600	> 100000	24900	4450	> 100000	> 100000		35800	> 100000	4260	> 100000	> 100000	36800	> 100000	> 100000	3010	73100	> 100000	
COc1ccc(/C(C#N)=C/c2ccc3c(c2)OCCO3)cc1OC	2160	2160	2490	4690	11200	1520	9400	1350	4920	3880	4590	1590	2800	5380	1840	5010	2070	860	2560	2920	
N#C/C(=C\c1cc2ccccc2s1)c1ccc2c(c1)OCO2	40	20	40	210	1270	40	90	30	50	880	240	50	20	1640	40	80	30	90	40	50	GI50 (K562): 40 nM; Activity (Tubulin (Homo sapiens) [14]): inactive; GI50 (HT-29): 30 nM; inhibition (Tubulin (Homo sapiens) [15]): inactive
COc1ccc(/C=C(\C#N)c2ccc3c(c2)OCO3)cc1	270		200	590		80	3600	200	570	18900	450	70	40	730	210	580	240	80	250		Activity (Tubulin (Homo sapiens) [16]): 8 ×10⁻⁴ AU/sec; GI50 (K562): 40 nM; Activity (Tubulin (Homo sapiens) [17]): 8.9 ×10⁻⁴ AU/sec; Activity (Tubulin (Homo sapiens) [18]): 2 ×10⁻⁵ AU/sec; Activity (Tubulin (Homo sapiens) [19]): 1.8 ×10⁻⁵ AU/sec; GI50 (HT-29): 60 nM
COc1cc(/C(C#N)=C/c2ccc3c(c2)OCCO3)cc(OC)c1OC	40	30	20	130	260	30	630	30	60	40	60	50	50	110			40	40	20	50	Activity (Tubulin (Homo sapiens) [16]): 6.9 ×10⁻⁴ AU/sec; Activity (Tubulin (Homo sapiens) [17]): 2 ×10⁻⁴ AU/sec; Activity (Tubulin (Homo sapiens) [20]): Dose-dependent effect; inhibition (Tubulin (Homo sapiens) [21]): Dose-dependent effect; Activity (Tubulin (Homo sapiens) [18]): 3.2 ×10⁻⁵ AU/sec; Activity (Tubulin (Homo sapiens) [19]): 1.6 ×10⁻⁵ AU/sec
